Data as given in ChEMBL document CHEMBL4311965, “Antimicrobial activity of amphipathic α,α-disubstituted β-amino amide derivatives against ESBL - CARBA producing multi-resistant bacteria; effect of halogenation, lipophilicity and cationic character” (Eur J Med Chem, 2019).
In brackets after ≈: the same amount, converted by molar mass.

Key:
[1] = Selectivity index, ratio of EC50 for hemolytic activity against human RBC to MIC for antibacterial activity against Escherichia coli ATCC 25922; format: toxicity; conditions: human red blood cells (RBC)
In short: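 Selectivity index is the RBC haemolysis EC50 divided by the MIC against the E. coli or S. aureus reference strain.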

Escherichia coli [2] = test: Antibacterial activity against Escherichia coli ATCC 25922 cultured in MHB medium assessed as no bacterial growth incubated at 37 degC for 24 hrs by microdilution susceptibility test; format: functional; conditions: ATCC 25922, 24 h
In short: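 Broth microdilution per CLSI M07-A9 with modifications. Inoculum about 2.5–3 x 10⁴ cells/mL in Mueller-Hinton broth, mixed 1:1 with test derivative. DMSO stocks diluted in double-distilled water, final DMSO <1%. Incubation 24 h at 37 °C (20 °C for C. glutamicum). Growth and sterility controls included; oxytetracycline reference.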

Escherichia coli [3] = test: Antibacterial activity against multidrug-resistant Escherichia coli 50676002 producing New Delhi metallo-beta-lactamase-1 cultured in MHB medium assessed as reduction in bacterial growth incubated for 24 hrs by microdilution susceptibility test; format: functional; conditions: Escherichia coli, 50676002, 24 h
In short: (§1)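 Broth microdilution per CLSI M07-A9 (modified). Working solutions made from concentrated DMSO stocks kept at r.t., diluted in double-distilled water, final DMSO <1%. Inoculum 1–1.2 x 10⁶ cells/mL in Mueller-Hinton broth, mixed 1:1 with compound. 37 °C, 24 h, four parallels. Read as OD₆₀₀. Where precipitation left residual OD, the point of major OD decrease was taken as the inhibitory concentration.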

Klebsiella pneumoniae [4] = test: Antibacterial activity against multidrug-resistant Klebsiella pneumoniae 50531633 producing New Delhi metallo-beta-lactamase-1 and oxcillinase-181 cultured in MHB medium assessed as reduction in bacterial growth incubated for 24 hrs by microdilution susceptibility test; format: functional; conditions: Klebsiella pneumoniae, 50531633, 24 h; in short: as §1
Staphylococcus aureus = test: Antibacterial activity against multidrug-resistant Staphylococcus aureus WIS cultured in MHB medium assessed as reduction in bacterial growth incubated for 24 hrs by microdilution susceptibility test; format: functional; in short: as §1
Enterococcus faecium [5] = test: Antibacterial activity against multidrug-resistant Enterococcus faecium K36-18 cultured in BHIB medium assessed as reduction in bacterial growth incubated for 24 hrs by microdilution susceptibility test; format: functional; conditions: K36-18, 24 h
In short: (§2)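 Enterococci grown in Brain Heart Infusion broth, otherwise broth microdilution per CLSI M07-A9 (modified). Concentrated DMSO stocks kept at r.t. and diluted in double-distilled water, final DMSO <1%. Inoculum 1–1.2 x 10⁶ cells/mL mixed 1:1 with compound. 37 °C, 24 h, four parallels. OD₆₀₀ read-out, lowest concentration with no growth.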

Enterococcus faecium [6] = test: Antibacterial activity against multidrug-resistant Enterococcus faecium 50758899 cultured in BHIB medium assessed as reduction in bacterial growth incubated for 24 hrs by microdilution susceptibility test; format: functional; conditions: Enterococcus faecium, 50758899, 24 h; in short: as §2
Acinetobacter baumannii [7] = test: Antibacterial activity against multidrug-resistant Acinetobacter baumannii K47-42 producing oxcillinase-23 cultured in MHB medium assessed as reduction in bacterial growth incubated for 24 hrs by microdilution susceptibility test; format: functional; conditions: K47-42, 24 h; in short: as §1
Acinetobacter baumannii [8] = test: Antibacterial activity against multidrug-resistant Acinetobacter baumannii K12-21 producing oxcillinase-58 cultured in MHB medium assessed as reduction in bacterial growth incubated for 24 hrs by microdilution susceptibility test; format: functional; conditions: K12-21, 24 h; in short: as §1
HepG2 = test: Cytotoxicity against human HepG2 cells assessed as reduction in cell viability incubated for 4 hrs by CellTiter 96 Aqueous One Solution Reagent based assay; conditions: HepG2, 4 h
In short: (§3)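 HepG2 and MRC-5 cells seeded at 35 000 and 15 000 cells/well respectively, then held overnight at 37 °C, 5% CO₂. Compounds in serum-free MEM Earle's applied for 4 h. MTS reagent (CellTiter 96 AQueous One) added for a further 1 h, absorbance read at 485 nm. Survival expressed relative to medium (negative) and Triton X-100 (positive) controls.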

Acinetobacter baumannii [9] = test: Antibacterial activity against multidrug-resistant Acinetobacter baumannii K63-58 producing oxcillinase-23 cultured in MHB medium assessed as reduction in bacterial growth incubated for 24 hrs by microdilution susceptibility test; format: functional; conditions: K63-58, 24 h; in short: as §1
Enterococcus faecium [10] = test: Antibacterial activity against multidrug-resistant Enterococcus faecium TUH50-22 cultured in BHIB medium assessed as reduction in bacterial growth incubated for 24 hrs by microdilution susceptibility test; format: functional; conditions: TUH50-22, 24 h; in short: as §2
MRC5 = test: Cytotoxicity against human MRC5 cells assessed as reduction in cell viability incubated for 4 hrs by CellTiter 96 Aqueous One Solution Reagent based assay; conditions: MRC5, 4 h; in short: as §3
Erythrocyte = test: Hemolytic activity against human RBC incubated for 1 hr; format: cell-based
In short: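 Heparinized human blood washed three times in warm PBS and set to 10% hct. Erythrocytes at 1% v/v final, with compound in PBS (DMSO <1%), shaken 1 h at 37 °C and then centrifuged. Supernatant absorbance read at 405 and 545 nm after PBS background subtraction. Haemolysis taken relative to 1% Triton X-100. Three independent replicates, EC50 averaged.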

Klebsiella pneumoniae [11] = test: Antibacterial activity against multidrug-resistant Klebsiella pneumoniae K66-45 producing New Delhi metallo-beta-lactamase-1 cultured in MHB medium assessed as reduction in bacterial growth incubated for 24 hrs by microdilution susceptibility test; format: functional; conditions: K66-45, 24 h; in short: as §1
[12] = Aqueous solubility of the compound in DMSO; format: physicochemical

SMILES	selectivity ratio [1]	MIC (Escherichia coli [2]) [µg/mL]	MIC (Escherichia coli [3]) [µg/mL]	MIC (Klebsiella pneumoniae [4]) [µg/mL]	MIC (Staphylococcus aureus) [µg/mL]	MIC (Enterococcus faecium [5]) [µg/mL]	MIC (Enterococcus faecium [6]) [µg/mL]	MIC (Acinetobacter baumannii [7]) [µg/mL]	MIC (Acinetobacter baumannii [8]) [µg/mL]	EC50 (HepG2) [µg/mL]	MIC (Acinetobacter baumannii [9]) [µg/mL]	MIC (Enterococcus faecium [10]) [µg/mL]	EC50 (MRC5) [µg/mL]	EC50 (Erythrocyte) [µg/mL]	MIC (Klebsiella pneumoniae [11]) [µg/mL]	solubility [12]
N=C(N)NCCNC(=O)C(CNC(=N)N)(Cc1cc(Br)cc(Br)c1)Cc1cc(Br)cc(Br)c1	26	8 (≈ 11.3 µM)	8 (≈ 11.3 µM)	16 (≈ 22.5 µM)	2 (≈ 2.81 µM)	4 (≈ 5.63 µM)	4 (≈ 5.63 µM)	16 (≈ 22.5 µM)	16 (≈ 22.5 µM)	> 64	16 (≈ 22.5 µM)	2 (≈ 2.81 µM)	> 64	206 (≈ 290 µM)	16 (≈ 22.5 µM)	–
N=C(N)NCCNC(=O)C(CNC(=N)N)(Cc1cc(C(F)(F)F)cc(C(F)(F)F)c1)Cc1cc(C(F)(F)F)cc(C(F)(F)F)c1	50	4 (≈ 5.99 µM)	32 (≈ 47.9 µM)	> 32	8 (≈ 12 µM)	8 (≈ 12 µM)	8 (≈ 12 µM)	> 32	> 32	> 64	> 32	4 (≈ 5.99 µM)	> 64	201 (≈ 301 µM)	> 32	–
N=C(N)NCCNC(=O)C(CNC(=N)N)(Cc1ccc(F)c2ccccc12)Cc1ccc(F)c2ccccc12	21	16 (≈ 30.1 µM)	32 (≈ 60.2 µM)	> 32	4 (≈ 7.52 µM)	16 (≈ 30.1 µM)	16 (≈ 30.1 µM)	> 32	> 32	–	> 32	8 (≈ 15 µM)	–	329 (≈ 619 µM)	> 32	–
NCCNCC(CN)(Cc1cc(Br)cc(Br)c1)Cc1cc(Br)cc(Br)c1	6	4 (≈ 6.52 µM)	8 (≈ 13 µM)	8 (≈ 13 µM)	8 (≈ 13 µM)	8 (≈ 13 µM)	4 (≈ 6.52 µM)	16 (≈ 26.1 µM)	16 (≈ 26.1 µM)	12 (≈ 19.6 µM)	8 (≈ 13 µM)	4 (≈ 6.52 µM)	15 (≈ 24.5 µM)	24 (≈ 39.1 µM)	8 (≈ 13 µM)	–
NCCNCC(CN)(Cc1ccc(F)c2ccccc12)Cc1ccc(F)c2ccccc12	7	4 (≈ 9.23 µM)	8 (≈ 18.5 µM)	4 (≈ 9.23 µM)	4 (≈ 9.23 µM)	4 (≈ 9.23 µM)	4 (≈ 9.23 µM)	16 (≈ 36.9 µM)	8 (≈ 18.5 µM)	12 (≈ 27.7 µM)	8 (≈ 18.5 µM)	4 (≈ 9.23 µM)	9 (≈ 20.8 µM)	27 (≈ 62.3 µM)	8 (≈ 18.5 µM)	–
NCCNC(=O)C(CN)(Cc1cc(C(F)(F)F)cc(C(F)(F)F)c1)Cc1cc(C(F)(F)F)cc(C(F)(F)F)c1	12	4 (≈ 6.86 µM)	16 (≈ 27.4 µM)	16 (≈ 27.4 µM)	16 (≈ 27.4 µM)	8 (≈ 13.7 µM)	4 (≈ 6.86 µM)	16 (≈ 27.4 µM)	8 (≈ 13.7 µM)	11 (≈ 18.9 µM)	8 (≈ 13.7 µM)	8 (≈ 13.7 µM)	11 (≈ 18.9 µM)	48 (≈ 82.3 µM)	32 (≈ 54.8 µM)	Soluble
NCCNC(=O)C(CN)(Cc1ccccc1C(F)(F)F)Cc1ccccc1C(F)(F)F	10	32 (≈ 71.5 µM)	> 32	> 32	> 32	> 32	> 32	> 32	> 32	45 (≈ 101 µM)	> 32	> 32	42 (≈ 93.9 µM)	312 (≈ 697 µM)	> 32	Soluble
NCCNCC(CN)(Cc1ccccc1Br)Cc1ccccc1Br	13	16 (≈ 35.1 µM)	16 (≈ 35.1 µM)	16 (≈ 35.1 µM)	8 (≈ 17.6 µM)	16 (≈ 35.1 µM)	16 (≈ 35.1 µM)	16 (≈ 35.1 µM)	16 (≈ 35.1 µM)	18 (≈ 39.5 µM)	16 (≈ 35.1 µM)	16 (≈ 35.1 µM)	8 (≈ 17.6 µM)	209 (≈ 459 µM)	16 (≈ 35.1 µM)	–
NCCNCC(CN)(Cc1cc(C(F)(F)F)cc(C(F)(F)F)c1)Cc1cc(C(F)(F)F)cc(C(F)(F)F)c1	6	4 (≈ 7.02 µM)	8 (≈ 14 µM)	8 (≈ 14 µM)	8 (≈ 14 µM)	8 (≈ 14 µM)	8 (≈ 14 µM)	8 (≈ 14 µM)	8 (≈ 14 µM)	7 (≈ 12.3 µM)	8 (≈ 14 µM)	4 (≈ 7.02 µM)	14 (≈ 24.6 µM)	23 (≈ 40.4 µM)	8 (≈ 14 µM)	–
NCCNC(=O)C(CN)(Cc1ccc(C(F)(F)F)cc1)Cc1ccc(C(F)(F)F)cc1	18	16 (≈ 35.8 µM)	> 32	32 (≈ 71.5 µM)	> 32	16 (≈ 35.8 µM)	32 (≈ 71.5 µM)	> 32	> 32	–	> 32	8 (≈ 17.9 µM)	16 (≈ 35.8 µM)	289 (≈ 646 µM)	> 32	Soluble
